RGS4 block: RGS4 inhibitors, primary screen, cell-based, HEK293 M3R inducible RGS4, calcium flux | 310,000 compounds, 0.45% hits | B-score at 10 µM | Regulator of G-protein signaling 4 (Homo sapiens), P49798 | Fluo-4 calcium flux; hits give high values; triggered by carbachol at its EC20;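 active means B-score, a plate-corrected calcium signal, over three deviations above library mean, with baseline fluorescence within five deviations of library mean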;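 further: RGS4 expression induced by doxycycline in cells with stable M3 receptor; B-score is computed from the integrated fluorescence ratio over baseline after carbachol; higher B-score means a larger calcium signal and so more RGS4 inhibition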
Target sequence (P49798 whole entry, looked up): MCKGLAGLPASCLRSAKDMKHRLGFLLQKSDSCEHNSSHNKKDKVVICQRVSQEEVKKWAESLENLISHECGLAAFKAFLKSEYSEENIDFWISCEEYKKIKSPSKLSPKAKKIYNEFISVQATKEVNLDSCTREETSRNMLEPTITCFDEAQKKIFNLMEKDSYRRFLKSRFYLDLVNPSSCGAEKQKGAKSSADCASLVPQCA
MrgX1 antag: antagonists of human MrgX1 receptor, primary screen, HEK293 cells, Fluo-4 calcium flux; BAM8-22 antagonism; hits give low values; 310,000 compounds, 1.3% hits; AID 588676, 2011; B-score at 10 µM;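 active means calcium-response B-score plate-corrected more than 3 library SD below zero, starting fluorescence within 5 deviations, no agonist response on first addition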;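 further: peak minus trough fluorescence over baseline after final BAM8-22 challenge near maximal dose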
Target sequence (Q96LB2 whole entry, looked up): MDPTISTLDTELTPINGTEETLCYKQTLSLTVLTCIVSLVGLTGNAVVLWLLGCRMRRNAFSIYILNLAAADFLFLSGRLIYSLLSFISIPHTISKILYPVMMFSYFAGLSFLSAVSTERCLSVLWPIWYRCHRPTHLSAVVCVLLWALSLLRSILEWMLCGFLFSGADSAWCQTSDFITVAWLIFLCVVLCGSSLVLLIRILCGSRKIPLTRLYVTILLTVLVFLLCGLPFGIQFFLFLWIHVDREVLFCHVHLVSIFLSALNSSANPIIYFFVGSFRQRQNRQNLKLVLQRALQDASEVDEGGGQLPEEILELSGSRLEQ
Cl transport mod: KCC2 cotransporter modulators, thallium flux, primary screen, cell-based, HEK293 KCC2, FluoZin-2 fluorescence, MLSMR. AID 1456, 2008. Solute carrier family 12 member 5 (Homo sapiens), Q9H2X9. 190,000 compounds, 2.2% hits. KCC2 cells, thallium flux FluoZin-2 fluorescence. B-score of Tl+ flux slope (higher = more flux/activation; lower = inhibition) at 10 µM;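 active means thallium flux slope and its plate-corrected score both differing from the plate sample mean at a set confidence after two filtering rounds, in either direction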;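 further: slope of fluorescence scaled to starting intensity during 10 to 20 s after thallium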
RGS4 pot: RGS4 potentiators or activators, primary screen, cell-based, HEK293 M3R inducible RGS4, calcium flux; 310,000 compounds, 0.92% hits; carbachol calcium flux Fluo4; hits give low values; B-score at 10 µM;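 active means B-score of the integrated calcium signal more than 4 SD below the library mean, with starting fluorescence not abnormally high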;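 further: negative B-score means reduced calcium response which marks RGS4 activation or potentiation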
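Assay system: Inducible-RGS4 HEK293 cells carrying M3 receptor | Schedule: Compound preincubation 20 min at room temperature before agonist | Signal: Kinetic calcium fluorescence imaging with Fluo4-AM dye, 2 µM | Read-out basis: B score from integrated fluorescence ratio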
MrgX1 agonist: agonists of human MrgX1 receptor, primary screen, HEK293 cells, Fluo-4 calcium flux; Mas-related G-protein coupled receptor member X1 (Homo sapiens), Q96LB2; Fluo-4 calcium fluorescence, agonist mode; hits give high values; B-score at 10 µM; 310,000 compounds, 0.44% hits;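 active means calcium response B-score plate-corrected fluorescence ratio at least 3 library SD, with starting fluorescence B-score inside 5 SD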
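Assay system: stable human MrgX1 HEK293 cell line. Quantity: 15,000 cells per well. Schedule: cells plated overnight, dye loaded 0.5 h 37 °C, 0.5 h room temperature. Detection: Fluo-4 NW calcium-flux fluorescence, kinetic read. Read-out basis: peak-minus-minimum fluorescence over baseline, converted to B scores. Control set: positive and negative control wells on each plate.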
MrgX1 PAM: positive allosteric modulators of MrgX1, primary screen, HEK293 cells, Fluo-4 calcium flux. Mas-related G-protein coupled receptor member X1 (Homo sapiens), Q96LB2. FDSS; hits give high values. B-score at 10 µM. 310,000 compounds, 0.63% hits. AID 588675, 2011;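 active means plate-corrected calcium response at least 3 library SD above typical, normal starting fluorescence, not activating the receptor alone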;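 further: compound read alongside a low EC10 to EC30 dose of BAM8-22 agonist; peak minus trough fluorescence over baseline measured at the second addition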
RGS4 block valid: enhanced carbachol calcium response, M3R/RGS4 cells, RGS4 inhibitor project, cell-based, validation screen, HEK293 M3R/RGS4, calcium flux | 1,700 compounds, 65% hits | AID 492999, 2010 | calcium response, % at 10 µM | shares compounds with RGS4 block | carbachol calcium Fluo-4 fluorescence; carbachol added at its EC20; 0 = buffer wells, 100 = carbachol control;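 active means duplicate-averaged calcium response above the buffer-only control mean plus 5 SD of those controls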;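 further: integrated fluorescence ratio F max minus min over baseline F0; higher response in RGS4-induced cells means RGS4 inhibition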
M3R Ca ctr: carbachol calcium response in non-induced M3R cells, confirmation, counter-screen for RGS4 inhibitor project, cell-based, HEK293 M3R | shares compounds with RGS4 block | carbachol calcium Fluo-4; submaximal (EC20) carbachol stimulus; buffer wells 0%, carbachol control wells 100% | activity (percent), % at 10 µM | 1,900 compounds, 20% hits | AID 493000, 2010; call rule not given here;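 further: RGS4 induction absent so cells express M3R without RGS4; higher means more calcium signal and flags a non-specific hit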
RGS4 inh ctr2: second RGS4 inhibitor counter-screen in uninduced cells lacking carbachol | shares compounds with RGS4 block | HEK293 M3R/RGS4 non-induced, Fluo-4 calcium, no carbachol; normalised: buffer wells 0%, carbachol wells 100% | calcium response (agonist-mode artifact), % at 10 µM | 1,900 compounds, 22% hits | AID 493001;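 active means duplicate-averaged calcium rise in uninduced cells above buffer wells' mean plus 5 SD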
* = called active by the depositor. An excerpt weighted towards active compounds, which were near 4.7% of everything screened.

O=C(O)CSc1nnc(-c2ccc(Cl)cc2)n1-c1ccccc1 was read as RGS4 block inactive, MrgX1 antag inactive, RGS4 pot inactive, MrgX1 agonist inactive and MrgX1 PAM inactive.
For COc1ccc(S(=O)(=O)NCCC(=O)NCc2ccccc2)cc1 the results were RGS4 block inactive, MrgX1 antag inactive, Cl transport mod 0.07, RGS4 pot inactive, MrgX1 agonist inactive, MrgX1 PAM inactive, RGS4 block valid inactive, M3R Ca ctr inactive and RGS4 inh ctr2 inactive.
O=C(CSc1nc2ccccc2[nH]1)Nc1ccc(F)c(F)c1 was read as RGS4 block inactive, MrgX1 antag inactive, Cl transport mod -1.8, RGS4 pot inactive, MrgX1 agonist inactive and MrgX1 PAM inactive.
`COc1ccc(N2CC(C(=O)NCc3n[nH]c(=O)c4ccccc34)CC2=O)cc1` (configuration not stated) gave RGS4 block inactive and RGS4 pot inactive.
Cc1ccc2[nH]c3c(c2c1)CN(C(=O)CN1c2ccc(F)cc2CCC1C)CC3 (configuration not stated) was read as RGS4 block 9*, MrgX1 antag inactive, Cl transport mod 0.78, RGS4 pot inactive, MrgX1 agonist inactive, MrgX1 PAM inactive, RGS4 block valid 23%*, M3R Ca ctr inactive and RGS4 inh ctr2 inactive.
For COc1ccccc1N(C(=O)c1snc(C(N)=O)c1N)C(C(=O)NC1CCCCC1)c1cccc(OC)c1OC (configuration not stated) the results were RGS4 block inactive, MrgX1 antag inactive, RGS4 pot inactive, MrgX1 agonist inactive and MrgX1 PAM inactive.
O=C(O)c1cc2c(N3CCC(Cc4ccccc4)CC3)ncnc2s1 was read as RGS4 block 17*, MrgX1 antag inactive, Cl transport mod -3.2, RGS4 pot inactive, MrgX1 agonist inactive, MrgX1 PAM inactive, RGS4 block valid 58%*, M3R Ca ctr 50%* and RGS4 inh ctr2 inactive.
CCCN(CCC)C(=O)c1ccc2c(c1)N(CC)C(=O)c1ccccc1S2(=O)=O was read as RGS4 block inactive, MrgX1 antag inactive, RGS4 pot inactive, MrgX1 agonist inactive and MrgX1 PAM inactive.
COCCCn1c(=S)[nH]c2ncccc2c1=O was read as RGS4 block inactive, MrgX1 antag inactive, Cl transport mod 3.6, RGS4 pot inactive, MrgX1 agonist inactive and MrgX1 PAM inactive.
`Cc1ccnc(NC(=O)C2CC(=O)N(Cc3ccccc3)C2)c1` (configuration not stated) gave RGS4 block inactive, MrgX1 antag inactive, RGS4 pot inactive, MrgX1 agonist inactive and MrgX1 PAM inactive.
For O=S(=O)(Nc1ccc(S(=O)(=O)Nc2nccs2)cc1)c1ccc2c(c1)OCCO2 the results were RGS4 block inactive, MrgX1 antag inactive, Cl transport mod 0.14, RGS4 pot inactive, MrgX1 agonist inactive, MrgX1 PAM inactive, RGS4 block valid inactive, M3R Ca ctr inactive and RGS4 inh ctr2 inactive.
For O=C1/C(=C/c2ccc(O)c([N+](=O)[O-])c2)SC(=S)N1Cc1ccccc1 the results were RGS4 block 7.8*, MrgX1 antag -5.7*, Cl transport mod -0.34, RGS4 pot inactive, MrgX1 agonist inactive, MrgX1 PAM inactive, RGS4 block valid 11%*, M3R Ca ctr 37%* and RGS4 inh ctr2 inactive.
For O=C(CSc1ccc(-c2ccc(Cl)cc2)nn1)N1CCCc2ccccc21 the results were RGS4 block inactive, MrgX1 antag inactive, Cl transport mod -0.46, RGS4 pot inactive, MrgX1 agonist inactive and MrgX1 PAM inactive.
`Nc1nc(Nc2ccccc2F)sc1C(=O)c1ccccc1` gave RGS4 block 6.5*, MrgX1 antag inactive, RGS4 pot inactive, MrgX1 agonist inactive, MrgX1 PAM inactive, RGS4 block valid 28%*, M3R Ca ctr inactive and RGS4 inh ctr2 inactive.
Cc1ccc(/C=C/c2nc3ccccc3[nH]2)o1 was read as RGS4 block 14*, MrgX1 antag inactive, Cl transport mod -0.28, RGS4 pot inactive, MrgX1 agonist inactive, MrgX1 PAM inactive, RGS4 block valid inactive, M3R Ca ctr inactive and RGS4 inh ctr2 inactive.
`O=C(/C=C/NNC(=O)c1ccccc1)c1ccccc1` gave RGS4 block inactive, MrgX1 antag inactive, Cl transport mod 1.5, RGS4 pot inactive, MrgX1 agonist inactive, MrgX1 PAM inactive, M3R Ca ctr inactive and RGS4 inh ctr2 inactive.
For O=C(NC1CCC(CC2CCC(NC(=O)C(Cl)Cl)CC2)CC1)C(Cl)Cl (configuration not stated) the results were RGS4 block inactive, MrgX1 antag inactive, RGS4 pot inactive, MrgX1 agonist inactive and MrgX1 PAM inactive.
`CCc1nc(SCC(=O)N2CCN(c3ccccc3)CC2)c2c(=O)n(C)c(=O)n(C)c2n1` gave Cl transport mod -1.2.
Screening CC(Sc1nnc2c(n1)[nH]c1ccccc12)C(=O)NC1CCCCC1 (configuration not stated) returned RGS4 block inactive, MrgX1 antag inactive, RGS4 pot inactive, MrgX1 agonist inactive and MrgX1 PAM inactive.

Assay outcomes deposited in PubChem BioAssay by several laboratories.
